Source: PubChem (several laboratories)
procasp7 counter – procaspase-7 activators, primary screen, counter-screen for procaspase-3 activator project, biochemical, absorbance, HTS, human; 330,000 compounds, 0.093% hits; activation, % at 8.5 µM; Caspase-7 (Homo sapiens), P55210; recombinant procaspase-7, Ac-DEVD-pNA absorbance 405 nm; D23A/D198A/D206A triple mutant, cannot self-cleave; scale: DMSO 0, 5 µM enzyme 100;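 active means percent activation above the screen-wide mean plus 3 SD, cut at about 25% in these data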
Target sequence (P55210 whole entry D23A/D198A/D206A): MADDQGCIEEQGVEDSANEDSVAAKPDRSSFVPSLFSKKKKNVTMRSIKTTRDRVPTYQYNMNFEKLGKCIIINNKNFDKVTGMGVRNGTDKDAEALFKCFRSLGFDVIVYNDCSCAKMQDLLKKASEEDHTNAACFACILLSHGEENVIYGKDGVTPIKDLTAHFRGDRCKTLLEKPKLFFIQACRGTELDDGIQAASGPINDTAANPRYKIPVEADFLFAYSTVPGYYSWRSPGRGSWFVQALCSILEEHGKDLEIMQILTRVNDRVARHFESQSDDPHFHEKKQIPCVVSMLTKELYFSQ
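Assay system: Uncleavable procaspase-7 mutant enzyme; Input: 2 µM procaspase-7 mutant as dispensed; Also added: DEVD-pNA substrate; Medium: Zinc-free HEPES pH 7.4 with 300 mM NaCl, 0.01% Triton X-100; Timing: 1 h compound preincubation, 2 h substrate cleavage, 25 °C; Measured by: Epi-absorbance of released pNA at 405 nm, two timepoints.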
Rce1 inh – yeast Rce1p protease inhibitors, primary screen, biochemical, fluorescence, cell-free homogeneous; 290,000 compounds, 0.27% hits; yeast membranes, quenched prenylated peptide cleavage fluorescence; CAAX prenyl protease 2 (Saccharomyces cerevisiae (strain ATCC 204508 / S288c)), Q03530; calls only;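 active means fall in fluorescence gain of 50% or more versus controls, with final raw signal at or below 3038400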
Target sequence (Q03530 whole entry, looked up): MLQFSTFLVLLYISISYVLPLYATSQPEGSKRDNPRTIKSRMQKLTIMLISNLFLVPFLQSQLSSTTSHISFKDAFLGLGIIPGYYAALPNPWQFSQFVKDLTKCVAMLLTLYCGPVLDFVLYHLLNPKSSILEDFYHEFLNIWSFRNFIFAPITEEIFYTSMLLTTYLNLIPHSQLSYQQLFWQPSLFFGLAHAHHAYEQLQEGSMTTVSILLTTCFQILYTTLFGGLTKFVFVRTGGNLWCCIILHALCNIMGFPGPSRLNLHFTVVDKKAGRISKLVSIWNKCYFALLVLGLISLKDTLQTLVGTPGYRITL
PolyA inh – polyadenylation inhibitors in yeast reporter cells, primary screen, luminescence, S. cerevisiae; S. cerevisiae SKY197-pL101 polyadenylation reporter, beta-gal luminescence; efflux-impaired pdr1/pdr3 knockout yeast; score 100 = 6 SD above DMSO; activity score, % at 12 µM; 300,000 compounds, 0.02% hits;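 active means lowest replicate activity score at least 50, where 100 means six control SD above control mean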;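 further: yeast exposed to compound for 9 h at 30 °C; higher score means more reporter readthrough which indicates perturbed polyadenylation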
proCasp3 act – activators of human procaspase-3 D3A mutant, primary screen, biochemical, absorbance, PC-3 D3A mutant, single concentration; Caspase-3 (Homo sapiens), P42574; recombinant procaspase-3 D3A, Ac-DEVD-pNA absorbance 405 nm; activation, % at 8.5 µM; 330,000 compounds, 0.11% hits; AID 463141, 2010;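 active means activation above the mean of all tested compounds plus 3 SD, cut at about 21% in these data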
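Evaluation: percent activation relative to control range; Material: Procaspase-3 D3A mutant, all three cleavage aspartates alanine; Compound: single dose, 8.5 µM nominal compound, 0.8% DMSO; Replication: one well per compound; Signal: absorbance at 405 nm, 0 and 120 min; Schedule: 1 h preincubation plus 2 h reaction at 25 °C.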
Bfl-1 A1 inh – caspase 3/7 activation in MEF A1-2A-BIM cells, primary screen, A1 inhibitor project, cell-based, luminescence, HTS. Caspase-Glo 3/7 luminescence, 3 h; percent of clofoctol response, vehicle zero. caspase activation, % (test concentration not listed). 330,000 compounds, 0.066% hits. AID 2462, 2010;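 active means over half of replicate activation scores above 10%, or exactly half above 10 with the replicate mean above 10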
Hits are given with their value; . = inactive; ? = inconclusive; / = no result given; + = active, no number. Shown are actives, neighbours in structure and some others; about 0.48% of the full set was active somewhere.

SMILES	procasp7 counter	Rce1 inh	PolyA inh	proCasp3 act	Bfl-1 A1 inh
CSc1cccc(NC(=S)NC(=O)c2cccnc2)c1	/	.	.	/	.
Cc1ccc(CNC(=O)CCc2nnc(Cc3ccc(-c4ccccc4)cc3)o2)o1	.	.	.	.	.
COc1cccc(C2C3=C(CC(C)(C)CC3=O)Nc3n[nH]c(C)c32)c1 (centres undefined)	.	.	.	.	.
Cc1coc2c(C)c3oc(=O)c(CCC(=O)NCCCN4CCCC4=O)c(C)c3cc12	.	/	.	.	.
CC(NC(=O)CCCCCCN1C(=O)c2ccccc2C1=O)c1ccc2c(c1)CCCC2 (centres undefined)	.	.	82.4	.	.
CCN(CC)CCN(C(=O)c1cc2ccccc2cc1OC)c1nc2ccc(F)cc2s1	.	+	.	.	.
CCS(=O)(=O)c1ncc(Cl)c(C(=O)Nc2ccc(C)cc2)n1	.	.	.	.	?
CCCCn1c(-c2ccco2)n[nH]c1=S	.	.	.	.	.
CN(c1ccccc1)S(=O)(=O)c1cccc2ccccc12	.	.	.	.	.
CCN(C(=O)COC(=O)c1cn(-c2ccccc2)nc1-c1ccccc1)C1CCS(=O)(=O)C1 (centres undefined)	.	+	.	.	.
c1ccc(-c2nnc(-c3ccncc3)nc2-c2ccccc2)cc1	.	+	.	.	.
O=c1c(Cl)c(Cl)cnn1Cc1ccccc1Cl	.	.	.	.	8.3
COc1ccc(/C=C\c2cc(OC)c(OC)cc2CC[N+](C)(C)C)cc1OC	.	+	.	.	.
O=C(Nc1cccc2ncccc12)c1cccnc1	.	+	.	.	.
COc1cccc(CNC(=O)c2ccccc2NC(=O)C2=C(C)OCCS2)c1	.	.	.	.	.
Cc1nc2cc(-c3cccc(F)c3)nn2c(C)c1CCC(=O)N1CCN(c2ccccn2)CC1	.	.	.	.	.
CCCCCN(C(=O)CCC(=O)OC(C)C(=O)Nc1cccc(C#N)c1)c1c(N)n(CCCC)c(=O)[nH]c1=O (centres undefined)	.	.	.	.	.
Cc1ccccc1NS(=O)(=O)c1ccc(C(=O)NCC(c2ccccc2)N(C)C)cc1 (centres undefined)	.	+	.	.	.
CCCn1c(SCC(=O)NCc2ccccc2Cl)n[nH]c1=O	.	.	.	.	.
CCC(C)NC(=O)c1cc2c(=O)n3cccc(C)c3nc2s1 (centres undefined)	.	+	.	.	.
O=C(NN1C(=O)c2ccccc2NC1c1ccoc1)c1ccccc1 (centres undefined)	.	.	.	.	.
O=C(Nc1ccc(F)cc1)Oc1ccccc1N1CCOCC1	.	+	.	.	.
CCSc1nc2c(c(=O)[nH]1)C(c1ccccn1)C1=C(CC(C)(C)CC1=O)N2 (centres undefined)	.	+	.	.	.
FC(F)(F)c1cc(C(F)(F)F)c2ccc(Oc3ccccc3)nc2n1	.	.	.	.	.
COc1ccc(CN(CC(O)COCc2ccccc2)S(=O)(=O)c2ccccc2Br)cc1 (centres undefined)	.	/	/	.	/
SMILES	procasp7 counter	Rce1 inh	PolyA inh	proCasp3 act	Bfl-1 A1 inh
c1ccc2c(-c3cn4ccccc4n3)c[nH]c2c1	.	+	.	.	.
COc1ccc(NC(=O)CSc2nc3ccc(Nc4nc(N5CCOCC5)nc(N5CCOCC5)n4)cc3s2)cc1	.	.	.	.	.
Cc1ccc(NC(=O)CSc2nc3ccc(Nc4nc(N5CCOCC5)nc(N5CCOCC5)n4)cc3s2)cc1	/	.	/	/	10
COc1ccc(-c2cc3ccccc3oc2=O)cc1NC(=S)NC(=O)c1ccc2c(c1)OCCO2	.	.	.	.	26
CC(=O)NN1C(=O)c2ccccc2NC1c1ccoc1 (centres undefined)	.	+	.	.	.
CN(C)CCN(C(=O)c1ccc2ccccc2c1)c1nc2ccc(F)cc2s1	.	+	.	.	.
Cc1ccc(Cn2ncc(Cl)c(Cl)c2=O)cc1	.	.	.	.	.
CCN1CCN(CC(O)COc2ccc3c(C)cc(=O)oc3c2)CC1 (centres undefined)	.	+	.	.	.
Nc1nc(N2CCN(C(=O)c3ccco3)CC2)nc2ccccc12	.	+	.	.	.
COc1ccc(C2C3=C(CC(C)(C)CC3=O)Nc3n[nH]c(C)c32)cc1 (centres undefined)	.	+	.	.	.
Cc1nc(SCC(=O)NC2CC2)c2c(C)c(C)sc2n1	.	.	.	29.8	.
COc1ccccc1Nc1nc(NCCO)c2ccccc2n1	/	.	.	/	/
O=C(CSc1nnc(NC(=O)c2cccc(F)c2)s1)NC1CCCC1	.	.	.	.	.
CN(C)C(=O)COc1ccc2ccc(=O)oc2c1	.	+	.	.	.
CN(C(=O)COC(=O)c1cn(-c2ccccc2)nc1-c1ccccc1)C1CCS(=O)(=O)C1 (centres undefined)	.	+	.	.	.
Cc1ccc(CNC(=O)/C(C#N)=C\c2ccc(N(C)C)cc2)cc1	.	.	.	22	.
COc1cc(CNCc2cc(OC)ccc2OC)cc(OC)c1	.	.	.	.	.
CCCCCCCCCCOC(=O)Cn1c(COc2ccccc2C)[n+](C)c2ccccc21	.	+	.	.	.
Cc1cc(C)n2cc(CSc3ccc(Br)cc3)nc2n1	.	.	.	.	.
Cc1c(CC(=O)N2CCN(C(=O)C3COc4ccccc4O3)CC2)c(=O)oc2cc(O)cc(O)c12 (centres undefined)	.	.	.	.	.
COc1cc2ccccc2cc1C(=O)N(CCN(C)C)c1nc2c(OC)ccc(OC)c2s1	.	.	.	.	.
Cc1c(C)c2ccc(OC(C)C(=O)NC3CC(C)(C)NC(C)(C)C3)cc2oc1=O (centres undefined)	.	.	.	.	.
CCC(C(=O)Nc1ccc(C(=O)Nc2ccccc2C(=O)O)cc1)c1ccccc1 (centres undefined)	/	.	.	/	.
OC(CNCCC1C=Nc2ccccc21)Cn1c2ccc(Cl)cc2c2cc(Cl)ccc21 (centres undefined)	.	+	.	.	.
COc1ccc(-c2cc(C(=O)OCC(=O)NC3CC3)c3ccccc3n2)cc1	26	/	/	44	.
COc1ccc(CCNC(=O)Cc2ccc(NS(=O)(=O)c3ccc(F)cc3)cc2)cc1OC	.	/	/	.	/
CSc1ncccc1C(=O)N1CCCC(Nc2ccc(C)c(C)c2)C1 (centres undefined)	/	.	.	/	.
CSc1nnc(-c2sc(-c3ccccc3)nc2C)n1C	.	+	.	.	.
COc1ccc(NC(=O)Nc2ccc3c(c2)C(=O)N([C@@H](C)CO)C[C@@H](C)[C@@H](CN(C)S(=O)(=O)c2cccs2)O3)cc1	.	/	/	.	.
